In ChEMBL document CHEMBL1158759, “Cytotoxic bisindole alkaloids from a marine sponge Spongosorites sp” (J Nat Prod, 2005):
Converted amounts (≈) assume the structure as drawn.

Assays:
A549 = test: Cytotoxicity against human A549 cells after 48 hrs by SRB assay; assay type: functional; conditions: A549, 48 h, read-out: ED50 (the source's name)
In short: (§1)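 Cells in exponential growth were seeded at (1-2) × 10^4 per well and grown 24 h. Cells were fixed with cold TCA and stained with 0.4% SRB in 1% acetic acid. Dye was solubilized in 10 mM unbuffered Tris base and A520 read.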

SK-OV-3 = test: Cytotoxicity against human SKOV3 cells after 48 hrs by SRB assay; assay type: functional; conditions: SK-OV-3, 48 h, read-out: ED50 (the source's name); in short: as §1
SK-MEL-2 = test: Cytotoxicity against human SK-MEL-2 cells after 48 hrs by SRB assay; assay type: functional; conditions: SK-MEL-2, 48 h, read-out: ED50 (the source's name); in short: as §1
XF498 = test: Cytotoxicity against human XF498 cells after 48 hrs by SRB assay; assay type: functional; conditions: XF498, 48 h, read-out: ED50 (the source's name); in short: as §1
HCT-15 = test: Cytotoxicity against human HCT15 cells after 48 hrs by SRB assay; assay type: functional; conditions: HCT-15, 48 h, read-out: ED50 (the source's name); in short: as §1
P388 = test: Cytotoxicity against mouse P388 cells; assay type: functional, cell-based
Streptococcus pyogenes [1] = test: Antibacterial activity against Streptococcus pyogenes 308A; assay type: functional
In short: (§2)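 Agar dilution on Mueller Hinton agar holding 17 serial dilutions of sample (final 25 to 0.002 µg/mL), with meropenem and imipenem as standards. Strains were pre-grown 18 h at 37 °C in Fleisch extract broth, with 10% horse serum for some strains.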

Streptococcus pyogenes [2] = test: Antibacterial activity against Streptococcus pyogenes 77A; assay type: functional; in short: as §2
Enterococcus faecium = test: Antibacterial activity against Streptococcus faecium MD 8b; assay type: functional; in short: as §2
Staphylococcus aureus [3] = test: Antibacterial activity against Staphylococcus aureus SG511; assay type: functional; in short: as §2
Staphylococcus aureus [4] = test: Antibacterial activity against Staphylococcus aureus 285; assay type: functional; in short: as §2
Escherichia coli = test: Antibacterial activity against Escherichia coli DC2; assay type: functional; in short: as §2
Pseudomonas aeruginosa = test: Antibacterial activity against Pseudomonas aeruginosa 1771M; assay type: functional; in short: as §2
Klebsiella oxytoca = test: Antibacterial activity against Klebsiella oxytoca 1082; assay type: functional; in short: as §2
Staphylococcus aureus [5] = test: Antibacterial activity against Staphylococcus aureus 503; assay type: functional; in short: as §2

## O=C(c1nc(-c2c[nH]c3ccccc23)c[nH]1)c1c[nH]c2cc(O)ccc12 [TOPSENTIN]
A549
  EC50: > 30 µg/mL
SK-OV-3
  EC50: > 30 µg/mL
SK-MEL-2
  EC50: > 30 µg/mL
XF498
  EC50: > 30 µg/mL
HCT-15
  EC50: 13.3 µg/mL (≈ 38.9 µM)
P388
  IC50: 2 µg/mL (≈ 5.84 µM)

## O=C(c1nc(-c2c[nH]c3cc(Br)ccc23)c[nH]1)c1c[nH]c2cc(O)ccc12 [BROMOTOPSENTIN]
A549
  EC50: > 30 µg/mL
SK-OV-3
  EC50: 28.1 µg/mL (≈ 66.8 µM)
SK-MEL-2
  EC50: 7.02 µg/mL (≈ 16.7 µM)
XF498
  EC50: 15 µg/mL (≈ 35.6 µM)
HCT-15
  EC50: > 30 µg/mL
P388
  IC50: 7 µg/mL (≈ 16.6 µM)

## C[C@@H](O)[C@H]1C(=O)N2C(C(=O)O)=C(S[C@@H]3CN[C@H](C(=O)N(C)C)C3)[C@H](C)[C@H]12 [MEROPENEM]
Streptococcus pyogenes [1]
  MIC: 0.007 µg/mL (≈ 0.0183 µM)
Streptococcus pyogenes [2]
  MIC: 0.007 µg/mL (≈ 0.0183 µM)
Enterococcus faecium
  MIC: 6.25 µg/mL (≈ 16.3 µM)
Staphylococcus aureus [3]
  MIC: 0.098 µg/mL (≈ 0.256 µM)
Staphylococcus aureus [4]
  MIC: 0.195 µg/mL (≈ 0.509 µM)
Escherichia coli
  MIC: 0.025 µg/mL (≈ 0.0652 µM)
Pseudomonas aeruginosa
  MIC: 0.098 µg/mL (≈ 0.256 µM)
Klebsiella oxytoca
  MIC: 0.049 µg/mL (≈ 0.128 µM)
Staphylococcus aureus [5]
  MIC: 0.049 µg/mL (≈ 0.128 µM)

## O=C1NC[C@@H](c2c[nH]c3cc(Br)ccc23)N[C@H]1c1c[nH]c2cc(Br)ccc12 (relative stereo) [CIS-3,4-DIHYDROHAMACANTHIN B]
A549
  EC50: 3.41 µg/mL (≈ 6.99 µM)
SK-OV-3
  EC50: 3.62 µg/mL (≈ 7.42 µM)
SK-MEL-2
  EC50: 3.85 µg/mL (≈ 7.89 µM)
XF498
  EC50: 3.22 µg/mL (≈ 6.6 µM)
HCT-15
  EC50: 2.83 µg/mL (≈ 5.8 µM)
Streptococcus pyogenes [1]
  MIC: 12.5 µg/mL (≈ 25.6 µM)
Streptococcus pyogenes [2]
  MIC: 25 µg/mL (≈ 51.2 µM)
Enterococcus faecium
  MIC: > 25 µg/mL
Staphylococcus aureus [3]
  MIC: 12.5 µg/mL (≈ 25.6 µM)
Staphylococcus aureus [4]
  MIC: 25 µg/mL (≈ 51.2 µM)
Escherichia coli
  MIC: 25 µg/mL (≈ 51.2 µM)
Pseudomonas aeruginosa
  MIC: 25 µg/mL (≈ 51.2 µM)
Klebsiella oxytoca
  MIC: 25 µg/mL (≈ 51.2 µM)
Staphylococcus aureus [5]
  MIC: 25 µg/mL (≈ 51.2 µM)

## COc1cccc2c1C(=O)c1c(O)c3c(c(O)c1C2=O)C[C@@](O)(C(=O)CO)C[C@@H]3O[C@H]1C[C@H](N)[C@H](O)[C@H](C)O1 [DOXORUBICIN]
A549
  EC50: 0.01 µg/mL (≈ 0.0184 µM)
SK-OV-3
  EC50: 0.03 µg/mL (≈ 0.0552 µM)
SK-MEL-2
  EC50: 0.01 µg/mL (≈ 0.0184 µM)
XF498
  EC50: 0.01 µg/mL (≈ 0.0184 µM)
HCT-15
  EC50: 0.05 µg/mL (≈ 0.092 µM)

## C[C@@H](O)[C@H]1C(=O)N2C(C(=O)O)=C(SCCNC=N)C[C@H]12 [IMIPENEM ANHYDROUS]
Streptococcus pyogenes [1]
  MIC: 0.004 µg/mL (≈ 0.0134 µM)
Streptococcus pyogenes [2]
  MIC: 0.004 µg/mL (≈ 0.0134 µM)
Enterococcus faecium
  MIC: 0.781 µg/mL (≈ 2.61 µM)
Staphylococcus aureus [3]
  MIC: 0.013 µg/mL (≈ 0.0434 µM)
Staphylococcus aureus [4]
  MIC: 0.013 µg/mL (≈ 0.0434 µM)
Escherichia coli
  MIC: 0.195 µg/mL (≈ 0.651 µM)
Pseudomonas aeruginosa
  MIC: 0.098 µg/mL (≈ 0.327 µM)
Klebsiella oxytoca
  MIC: 0.195 µg/mL (≈ 0.651 µM)
Staphylococcus aureus [5]
  MIC: 0.007 µg/mL (≈ 0.0234 µM)
